Data from ChEMBL document CHEMBL4428080, “Discovery and Pharmacological Characterization of Novel Quinazoline-Based PI3K Delta-Selective Inhibitors” (ACS Med Chem Lett, 2016).
Converted amounts (≈) assume the structure as drawn.

How the values were obtained:
[1] = Equilibrium solubility of the compound at pH 6.8 by high-throughput assay; format: physicochemical; conditions: buffer
Outline: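 High-throughput equilibrium solubility determination at pH 6.8, reported in mM.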

[2] = Octanol/water partition coefficient, log P of the compound by high-throughput assay; format: physicochemical
[3] = Tmax in Beagle dog at 0.3 mg/kg, po by HPLC method; format: ADME, organism-based, Canis lupus familiaris; conditions: in vivo
Outline: (§1)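 Oral PK in Sprague Dawley rats at 3 or 30 mg/kg and in dogs at 0.3 mg/kg. Dose-normalized parameters are scaled to 1 mg·kg^-1.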

[4] = Dose normalized AUC in Sprague-Dawley rat at 1 mg/kg, iv by HPLC method; format: ADME, organism-based; conditions: in vivo
[5] = Dose normalized AUC in Sprague-Dawley rat at 3 mg/kg, po by HPLC method; format: ADME, organism-based; conditions: in vivo
[6] = Tmax in Lewis rat blood at 30 mg/kg, po administered as single dose by LC-MS analysis; format: ADME, organism-based; conditions: whole blood
Outline: (§2)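 Lewis rats received a single oral dose of 30 mg/kg. Blood was collected at various time points and drug levels were determined.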

[7] = Tmax in Sprague-Dawley rat at 30 mg/kg, po by HPLC method; format: ADME, organism-based; conditions: in vivo; outline: as §1
[8] = Dose normalized AUC in Sprague-Dawley rat at 30 mg/kg, po by HPLC method; format: ADME, organism-based; conditions: in vivo; outline: as §1
[9] = Tmax in Sprague-Dawley rat at 3 mg/kg, po by HPLC method; format: ADME, organism-based; conditions: in vivo; outline: as §1
[10] = Oral bioavailability in Sprague-Dawley rat at 3 mg/kg by HPLC method; format: ADME, organism-based; conditions: in vivo; outline: as §1
[11] = Dose normalized AUC in Beagle dog at 0.1 mg/kg, iv by HPLC method; format: ADME, organism-based, Canis lupus familiaris; conditions: in vivo
[12] = Drug uptake in Lewis rat blood at 30 mg/kg, po administered as single dose by LC-MS analysis; format: ADME, organism-based; conditions: in vivo, read-out: Drug uptake; outline: as §2
[13] = Dose normalized AUC in Beagle dog at 0.3 mg/kg, po by HPLC method; format: ADME, organism-based, Canis lupus familiaris; conditions: in vivo; outline: as §1
[14] = Dose normalized Cmax in Sprague-Dawley rat at 3 mg/kg, po by HPLC method; format: ADME, organism-based; conditions: in vivo; outline: as §1
[15] = Dose normalized Cmax in Sprague-Dawley rat at 30 mg/kg, po by HPLC method; format: ADME, organism-based; conditions: in vivo; outline: as §1
[16] = Volume of distribution at steady state in Sprague-Dawley rat at 1 mg/kg, iv by HPLC method; format: ADME, organism-based; conditions: in vivo, read-out: Vdss
[17] = Volume of distribution at steady state in Beagle dog at 0.1 mg/kg, iv by HPLC method; format: ADME, organism-based, Canis lupus familiaris; conditions: in vivo, read-out: Vdss
[18] = Dose normalized Cmax in Beagle dog at 0.3 mg/kg, po by HPLC method; format: ADME, organism-based, Canis lupus familiaris; conditions: in vivo; outline: as §1
[19] = Oral bioavailability in Sprague-Dawley rat at 30 mg/kg by HPLC method; format: ADME, organism-based; conditions: in vivo; outline: as §1
[20] = Oral bioavailability in Beagle dog at 0.3 mg/kg by HPLC method; format: ADME, organism-based, Canis lupus familiaris; conditions: in vivo; outline: as §1

SMILES | solubility thermodynamic [1] | logP [2] | further results
COc1ccc(-c2ccc3ncnc(N4CCC[C@H](C(=O)N5CCN(C)CC5)C4)c3c2)cn1 | > 1000 µM | – | –
COc1ccc(-c2ccc3ncnc(-c4cccc(C(=O)N5CCN(C(C)=O)CC5)c4)c3c2)cn1 | > 1000 µM | 2.7 | –
COc1ccc(-c2ccc3ncnc(-c4cncc(C(=O)N5CCN(C)CC5)c4)c3c2)cn1 | > 1000 µM | 1.9 | –
COc1ncc(-c2ccc3ncnc(-c4cccc(C(=O)N5CCN(C)CC5)c4)c3c2)cc1C#N | 420 µM (≈ 195 µg/mL) | 1.9 | –
COc1ccc(-c2ccc3ncnc(-c4cccc(C(=O)N5CCN(C)CC5)c4)c3c2)cc1OC | 850 µM (≈ 398 µg/mL) | 2.8 | –
COc1ccc(-c2ccc3ncnc(-c4cccc(C(=O)N5CCN(C(C)=O)CC5)c4)c3c2)cc1OC | 800 µM (≈ 397 µg/mL) | 1.9 | –
CN1CCN(C(=O)c2cccc(-c3ncnc4ccc(-c5cnc6ccccc6c5)cc34)c2)CC1 | > 1000 µM | 3.1 | –
COc1ncc(-c2ccc3ncnc(-c4cccc(C(=O)N5CCN(C(C)=O)CC5)c4)c3c2)cc1C(F)(F)F | 380 µM (≈ 203 µg/mL) | 3.1 | –
COc1ncc(-c2ccc3ncnc(-c4cccc(C(=O)N5CCN(C(C)=O)CC5)c4)c3c2)cc1C#N | 210 µM (≈ 103 µg/mL) | 2.8 | Tmax [3]: 48 min; AUC/dose [4]: 2315 nM·h; AUC/dose [5]: 500 nM·h; Tmax [6]: 2 h; Tmax [7]: 5.3 h; AUC/dose [8]: 237 nM·h; Tmax [9]: 3.5 h; bioavailability [10]: 22%; AUC/dose [11]: 2798 nM·h; concentration [12]: 5 µM; AUC/dose [13]: 1188 nM·h; Cmax/dose [14]: 48 nM; Cmax/dose [15]: 20 nM; Vd [16]: 2 L/kg; Vd [17]: 1 L/kg; Cmax/dose [18]: 440 nM; bioavailability [19]: 10%; bioavailability [20]: 42%
CC(=O)N1CCN(C(=O)c2cccc(-c3ncnc4ccc(-c5cnc6ccccc6c5)cc34)c2)CC1 | 610 µM (≈ 297 µg/mL) | 2.8 | –
COc1ccc(-c2ccc3ncnc(-c4cccc(C(=O)N5CCN(C)CC5)c4)c3c2)cn1 | > 1000 µM | 2.2 | –
COc1ncc(-c2ccc3ncnc(-c4cccc(C(=O)N5CCN(C)CC5)c4)c3c2)cc1C(F)(F)F | 850 µM (≈ 431 µg/mL) | 3.9 | –
